ChEMBL document CHEMBL4257510, “Mercaptoacetate thioesters and their hydrolysate mercaptoacetic acids jointly inhibit metallo-β-lactamase L1” (Medchemcomm, 2018)
The source made the active and inactive calls. The calls are words filed in the database; no cut-off is given here.

Test system: Escherichia coli
Test: Potentiation of cefazolin-mediated antibacterial activity against Escherichia coli BL21(DE3) assessed as cefazolin MIC at 16 ug/ml after 16 hrs by broth macrodilution method (reference value: 4 ug/ml)
Type: functional
Details: not given
How it was run: (§1)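 E. coli BL21(DE3) carrying pET26b-L1 was grown overnight in Mueller-Hinton broth at 37 °C, pelleted and resuspended to OD600 0.1. MICs were determined by CLSI broth macrodilution after at least 16 h at 37 °C, taking the lowest concentration with no visible growth. Triplicates in at least two independent experiments; highest MIC reported.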

With `CSCC[C@H](NC(=O)c1ccc(Cl)cc1)C(=O)SCC(=O)O` as the compound, how does the MIC read?
The MIC was 4 µg/mL.

With `O=C(O)CSC(=O)[C@H](Cc1c[nH]c2ccccc12)NC(=O)c1cccc(Br)c1` as the compound, how does the MIC read?
Its MIC is 4 µg/mL.

Which MIC does the source give for `O=C(O)CSC(=O)[C@H](Cc1c[nH]c2ccccc12)NC(=O)c1ccc(C(F)(F)F)cc1` here?
The MIC was 4 µg/mL.

For `O=C(O)CSC(=O)[C@H](Cc1c[nH]c2ccccc12)NC(=O)c1cccc([N+](=O)[O-])c1`, which MIC is on record?
The MIC was 4 µg/mL.

Test system: Bacteria
Test: Binding affinity to bacterial metallo-beta-lactamase L1 expressed in Escherichia coli BL21 (DE3) assessed as change in gibbs free energy by ITC method
Details: not given

With `CSCC[C@H](NC(=O)c1ccc(Cl)cc1)C(=O)SCC(=O)O` as the compound, how does the deltaG read?
The deltaG was -6.43 kcal/mol.

Test system: not listed separately
Test: Binding affinity to bacterial metallo-beta-lactamase L1 expressed in Escherichia coli BL21 (DE3) by ITC method
Set-up: species or system Bacteria
Details: not given

With `CSCC[C@H](NC(=O)c1ccc(Cl)cc1)C(=O)SCC(=O)O` as the compound, how does the Kd read?
The Kd was 19.7 µM.

Test system: not listed separately
Test: Drug level assessed as bacterial metallo-beta-lactamase L1-mediated compound formation treated with 2-(((4-Chlorobenzoyl)methionyl)thio)acetic acid by HPLC method
Type: ADME
Details: bacteria
How it was run: (§2)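 L1-mediated hydrolysis of thioester followed by HPLC under IC50 assay conditions, on a C18 column (150 × 4.6 mm, 5 µm) at 1.0 mL/min.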

With `CSCC[C@H](NC(=O)c1ccc(Cl)cc1)C(=O)O` as the compound, how does the Drug metabolism read?
The Drug metabolism was “Metabolite_Detected”.

Test system: Bacteria
Test: Binding affinity to bacterial metallo-beta-lactamase L1 expressed in Escherichia coli BL21 (DE3) assessed as change in entropy by ITC method
Details: not given

With `CSCC[C@H](NC(=O)c1ccc(Cl)cc1)C(=O)SCC(=O)O` as the compound, how does the TdeltaS read?
The TdeltaS was -21.8 kcal/mol.

Test system: Bacteria
Test: Binding affinity to bacterial metallo-beta-lactamase L1 expressed in Escherichia coli BL21 (DE3) treated with 2-(((4-Chlorobenzoyl)methionyl)thio)acetic acid at 2 to 10 mM after 1 hr by STD NMR method
Details: not given
How it was run: (§3)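 1H STD-NMR at 300 MHz on-resonance and 2000 MHz off-resonance saturation. Total saturation time 1.5 s, relaxation delay 2.5 s. Samples were run in D2O with 5% DMSO-d6 and 150 mM NaCl at pH 7.5, after 1 h pre-incubation. Compound came from 100 mM stock in DMSO-d6.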

With `CSCC[C@H](NC(=O)c1ccc(Cl)cc1)C(=O)O` as the compound, how does the Activity read?
The Activity was “Active”.

For `O=C(O)CS`, which Activity is on record?
The Activity was “Active”.

Test system: not listed separately
Test: Inhibition of bacterial metallo-beta-lactamase L1 expressed in Escherichia coli BL21 (DE3) using cefazolin as substrate preincubated for 30 mins followed by substrate addition
Set-up: species or system Bacteria
Details: not given
How it was run: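 IC50 measured at 25 °C with 50 µM cefazolin and inhibitor varied over 0.01–2 µM, after 30 min enzyme–inhibitor pre-incubation. Compounds were dissolved in DMSO and diluted in 30 mM Tris pH 7.0, with final DMSO below 0.1%.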

Which IC50 does the source give for `CSCC[C@H](NC(=O)c1ccc(Cl)cc1)C(=O)SCC(=O)O` here?
The IC50 was 0.94 µM.

Which IC50 does the source give for `O=C(O)CSC(=O)[C@H](Cc1c[nH]c2ccccc12)NC(=O)c1cccc(Br)c1` here?
The IC50 was 0.62 µM.

For `O=C(O)CSC(=O)[C@H](Cc1c[nH]c2ccccc12)NC(=O)c1ccc(C(F)(F)F)cc1`, which IC50 is on record?
Its IC50 is 1.03 µM.

With `O=C(O)CSC(=O)[C@H](Cc1c[nH]c2ccccc12)NC(=O)c1cccc([N+](=O)[O-])c1` as the compound, how does the IC50 read?
Its IC50 is 0.8 µM.

Test system: Bacteria
Test: Inhibition of bacterial metallo-beta-lactamase L1 expressed in Escherichia coli BL21 (DE3) assessed as decrease in cefazolin MIC at 16 ug/ml after 16 hrs by broth macrodilution method relative to control
Details: not given
How it was run: as §1

Which fold change (FC) does the source give for `CSCC[C@H](NC(=O)c1ccc(Cl)cc1)C(=O)SCC(=O)O` here?
Its fold change (FC) is 2 to 4.

With `O=C(O)CSC(=O)[C@H](Cc1c[nH]c2ccccc12)NC(=O)c1cccc(Br)c1` as the compound, how does the fold change (FC) read?
Its fold change (FC) is 2 to 4.

For `O=C(O)CSC(=O)[C@H](Cc1c[nH]c2ccccc12)NC(=O)c1ccc(C(F)(F)F)cc1`, which fold change (FC) is on record?
The fold change (FC) was 2 to 4.

For `O=C(O)CSC(=O)[C@H](Cc1c[nH]c2ccccc12)NC(=O)c1cccc([N+](=O)[O-])c1`, which fold change (FC) is on record?
The fold change (FC) was 2 to 4.

Test system: Bacteria
Test: Inhibition of bacterial metallo-beta-lactamase ImiS expressed in Escherichia coli BL21 (DE3) at 20 uM using imipenem as substrate preincubated for 30 mins followed by substrate addition
Details: not given

With `CSCC[C@H](NC(=O)c1ccc(Cl)cc1)C(=O)SCC(=O)O` as the compound, how does the inhibition read?
The inhibition was “inactive”.

For `O=C(O)CSC(=O)[C@H](Cc1c[nH]c2ccccc12)NC(=O)c1cccc(Br)c1`, which inhibition is on record?
Its inhibition is “inactive”.

Which inhibition does the source give for `O=C(O)CSC(=O)[C@H](Cc1c[nH]c2ccccc12)NC(=O)c1ccc(C(F)(F)F)cc1` here?
The inhibition was “inactive”.

With `O=C(O)CSC(=O)[C@H](Cc1c[nH]c2ccccc12)NC(=O)c1cccc([N+](=O)[O-])c1` as the compound, how does the inhibition read?
Its inhibition is “inactive”.

Test system: Bacteria
Test: Binding affinity to bacterial metallo-beta-lactamase L1 expressed in Escherichia coli BL21 (DE3) assessed as change in enthalpy by ITC method
Details: not given

For `CSCC[C@H](NC(=O)c1ccc(Cl)cc1)C(=O)SCC(=O)O`, which deltaH is on record?
The deltaH was -28.2 kcal/mol.

Test system: not listed separately
Test: Stability in Tris buffer at pH 6 to 8.5 measured every 2 hrs for 24 hrs by UV-Vis spectroscopic analysis
Type: physicochemical
Details: pH 6, 24 h
How it was run: (§4)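 Thioester in Tris buffer at pH 6.0, 7.0 or 8.5, or at pH 7.0 with increasing L1 concentration. Absorbance at 245 nm was recorded every 2 h over 24 h.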

For `CSCC[C@H](NC(=O)c1ccc(Cl)cc1)C(=O)SCC(=O)O`, which Stability is on record?
The Stability was “Stable”.

Test system: Bacteria
Test: Inhibition of bacterial metallo-beta-lactamase NDM1 expressed in Escherichia coli BL21 (DE3) at 20 uM using cefazolin as substrate preincubated for 30 mins followed by substrate addition
Details: not given

With `CSCC[C@H](NC(=O)c1ccc(Cl)cc1)C(=O)SCC(=O)O` as the compound, how does the inhibition read?
Its inhibition is “inactive”.

Which inhibition does the source give for `O=C(O)CSC(=O)[C@H](Cc1c[nH]c2ccccc12)NC(=O)c1cccc(Br)c1` here?
Its inhibition is “inactive”.

For `O=C(O)CSC(=O)[C@H](Cc1c[nH]c2ccccc12)NC(=O)c1ccc(C(F)(F)F)cc1`, which inhibition is on record?
The inhibition was “inactive”.

Which inhibition does the source give for `O=C(O)CSC(=O)[C@H](Cc1c[nH]c2ccccc12)NC(=O)c1cccc([N+](=O)[O-])c1` here?
Its inhibition is “inactive”.

Test system: Bacteria
Test: Inhibition of bacterial metallo-beta-lactamase L1 expressed in Escherichia coli BL21 (DE3) at 20 uM using cefazolin as substrate preincubated for 30 mins followed by substrate addition relative to control
Details: not given

For `CSCC[C@H](NC(=O)c1ccc(Cl)cc1)C(=O)SCC(=O)O`, which inhibition is on record?
The inhibition was 90 to 95%.

Which inhibition does the source give for `O=C(O)CSC(=O)[C@H](Cc1c[nH]c2ccccc12)NC(=O)c1cccc(Br)c1` here?
The inhibition was 90 to 95%.

Which inhibition does the source give for `O=C(O)CSC(=O)[C@H](Cc1c[nH]c2ccccc12)NC(=O)c1ccc(C(F)(F)F)cc1` here?
The inhibition was 90 to 95%.

With `O=C(O)CSC(=O)[C@H](Cc1c[nH]c2ccccc12)NC(=O)c1cccc([N+](=O)[O-])c1` as the compound, how does the inhibition read?
Its inhibition is 90 to 95%.

Test system: Bacteria
Test: Inhibition of bacterial metallo-beta-lactamase L1 expressed in Escherichia coli BL21 (DE3) assessed as cefazolin MIC at 16 ug/ml after 16 hrs by broth macrodilution method (reference value: 32 ug/ml)
Details: not given
How it was run: as §1

Which MIC does the source give for `CSCC[C@H](NC(=O)c1ccc(Cl)cc1)C(=O)SCC(=O)O` here?
Its MIC is 16 µg/mL.

With `O=C(O)CSC(=O)[C@H](Cc1c[nH]c2ccccc12)NC(=O)c1cccc(Br)c1` as the compound, how does the MIC read?
Its MIC is 16 µg/mL.

With `O=C(O)CSC(=O)[C@H](Cc1c[nH]c2ccccc12)NC(=O)c1ccc(C(F)(F)F)cc1` as the compound, how does the MIC read?
Its MIC is 16 µg/mL.

For `O=C(O)CSC(=O)[C@H](Cc1c[nH]c2ccccc12)NC(=O)c1cccc([N+](=O)[O-])c1`, which MIC is on record?
Its MIC is 16 µg/mL.

Test system: L929
Test: Cytotoxicity against mouse L929 cells up to 200 uM after 48 hrs by CCK8 assay
Type: cell-based
Details: l929, 48 h

With `CSCC[C@H](NC(=O)c1ccc(Cl)cc1)C(=O)SCC(=O)O` as the compound, how does the Activity read?
The Activity was “Non-Toxic”.

Test system: not listed separately
Test: Drug metabolism assessed as bacterial metallo-beta-lactamase L1-mediated hydrolysis measured every 2 hrs for 24 hrs by UV-Vis spectroscopic analysis
Type: ADME
Details: bacteria
How it was run: as §4

With `CSCC[C@H](NC(=O)c1ccc(Cl)cc1)C(=O)SCC(=O)O` as the compound, how does the Drug metabolism read?
Its Drug metabolism is “Metabolite_Detected”.

Test system: not listed separately
Test: Retention time of compound by HPLC method
Type: physicochemical
Details: not given
How it was run: as §2

Which Retention_time does the source give for `CSCC[C@H](NC(=O)c1ccc(Cl)cc1)C(=O)O` here?
Its Retention_time is 4.2 min.

For `CSCC[C@H](NC(=O)c1ccc(Cl)cc1)C(=O)SCC(=O)O`, which Retention_time is on record?
Its Retention_time is 4.5 min.

Test system: Bacteria
Test: Binding affinity to bacterial metallo-beta-lactamase L1 expressed in Escherichia coli BL21 (DE3) at 2 to 10 mM after 1 hr by STD NMR method
Details: not given
How it was run: as §3

For `CSCC[C@H](NC(=O)c1ccc(Cl)cc1)C(=O)SCC(=O)O`, which Activity is on record?
The Activity was “Active”.
